Measured values taken from ChEMBL document CHEMBL2203225, “Dehydrozingerone, a structural analogue of curcumin, induces cell-cycle arrest at the G2/M phase and accumulates intracellular ROS in HT-29 human colon cancer cells” (J Nat Prod, 2012).
Active and inactive are the calls of the source. The rule behind the calls is not given here.

Key:
HT-29 [1] = assay: Cytotoxicity against human HT-29 cells assessed as growth inhibition after 72 hrs by WST-8 assay; format: functional
Procedure, shortened: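 Viability read by WST-8 (Cell Counting Kit-8) after 72 h incubation of HT-29 cells with compound. Cells cultured in DMEM with 10% FBS at 37 °C, 5% CO₂. Means ± SD, n = 3.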

HT-29 [2] = assay: Induction of ROS generation in human HT-29 cells at > 250 uM after 24 hrs by FACS flow cytometry; format: functional, cell-based
HT-29 [3] = assay: Cell cycle arrest in human HT-29 cells assessed as ROS-stimulated accumulation at G2/M phase at 62.5 to 250 uM after 24 hrs by propidium iodide based FACS flow cytometry
HT-29 [4] = assay: Cytotoxicity against human HT-29 cells assessed as dead cells at GI70 concentration after 72 hrs by WST-8 assay; format: functional
Procedure, shortened: (§1)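 HT-29 colon cancer cells grown in DMEM with 10% FBS, 2 mM glutamine, penicillin and streptomycin at 37 °C, 5% CO2. Cells exposed to compound or vehicle (0.1% DMSO) for 72 h. Live and dead cells were counted by ViaCount staining on a Guava EasyCyte Plus flow cytometer, and percent dead cells was calculated. Mean ± SD, n = 3.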

HT-29 [5] = assay: Cytotoxicity against human HT-29 cells assessed as dead cells at > 31.3 uM after 72 hrs by […]; format: functional; procedure, shortened: as §1
HT-29 [6] = assay: Cell cycle arrest in human HT-29 cells assessed as accumulation at G2/M phase at 250 uM after 24 hrs by propidium iodide based FACS flow cytometry; format: functional
Procedure, shortened: (§2)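 HT-29 cells exposed 24 h to 125, 250 or 500 μM, with 0.1% DMSO as vehicle control. Permeabilized with 0.1% Triton X-100, stained with 100 μg/mL PI and analysed by FACSCalibur for G1/S/G2/M percentages. Means ± SD, n = 3; significance tested against DMSO control.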

WI-38 [7] = assay: Cytotoxicity against human WI38 cells assessed as growth inhibition after 72 hrs by WST-8 assay; format: cell-based; settings: wi-38, 72 h
WI-38 [8] = assay: Cell cycle arrest in human WI38 cells assessed as ROS-stimulated accumulation at G2/M phase at 250 uM after 24 hrs by propidium iodide based FACS flow cytometry in presence of N-acetyl-L-cysteine; settings: wi-38, 24 h
HCT-15 [9] = assay: Cell cycle arrest in human HCT15 cells assessed as ROS-stimulated accumulation at G2/M phase after 24 hrs by propidium iodide based FACS flow cytometry in presence of alpha-tocopherol; format: functional
HCT-15 [10] = assay: Cell cycle arrest in human HCT15 cells assessed as ROS-stimulated accumulation at G2/M phase after 24 hrs by propidium iodide based FACS flow cytometry in presence of L-ascorbic acid; format: functional
HCT-15 [11] = assay: Cell cycle arrest in human HCT15 cells assessed as ROS-stimulated accumulation at G2/M phase after 24 hrs by propidium iodide based FACS flow cytometry in presence of N-acetyl-L-cysteine; format: functional
HCT-116 [12] = assay: Cell cycle arrest in human HCT116 cells assessed as ROS-stimulated accumulation at G2/M phase after 24 hrs by propidium iodide based FACS flow cytometry in presence of alpha-tocopherol; format: functional
HCT-116 [13] = assay: Cell cycle arrest in human HCT116 cells assessed as ROS-stimulated accumulation at G2/M phase after 24 hrs by propidium iodide based FACS flow cytometry in presence of L-ascorbic acid; format: functional
HCT-116 [14] = assay: Cell cycle arrest in human HCT116 cells assessed as ROS-stimulated accumulation at G2/M phase after 24 hrs by propidium iodide based FACS flow cytometry in presence of N-acetyl-L-cysteine; format: functional
HCT-15 [15] = assay: Cytotoxicity against human HCT15 cells assessed as growth inhibition after 72 hrs by WST-8 assay; format: functional, cell-based
HCT-116 [16] = assay: Cytotoxicity against human HCT116 cells assessed as growth inhibition after 72 hrs by WST-8 assay; format: functional, cell-based
HT-29 [17] = assay: Cell cycle arrest in human HT-29 cells assessed as ROS-stimulated accumulation at G2/M phase at 125 to 500 uM after 24 hrs by propidium iodide based FACS flow cytometry in presence of N-acetyl-L-cysteine; format: functional
Procedure, shortened: (§3)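 HT-29 cells grown in DMEM with 10% FBS and 2 mM glutamine at 37 °C, 5% CO₂, treated 24 h, then permeabilized with 0.1% Triton X-100. Stained with 100 μg/mL propidium iodide and analysed for G1, S and G2/M fractions by FACSCalibur flow cytometry. Data are means ± SD, n = 3, versus 0.1% DMSO control.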

HT-29 [18] = assay: Cell cycle arrest in human HT-29 cells assessed as ROS-stimulated increase in p21 at 250 to 500 uM after 24 hrs by Western blotting in presence of N-acetyl-L-cysteine; format: functional, cell-based
HT-29 [19] = assay: Cell cycle arrest in human HT-29 cells transfected with p21 siRNA assessed as accumulation at G2/M phase at 500 uM after 24 hrs by propidium iodide based FACS flow cytometry; format: functional
Procedure, shortened: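 HT-29 cells transiently transfected for 24 h with 10 nM p21 or negative-control siRNA using Lipofectamine RNAiMAX, alongside 24 h exposure to 500 μM or 0.1% DMSO. Cells were PI-stained and cell-cycle phases quantified by flow cytometry. Means ± SD, n = 3, versus DMSO-treated control.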

HT-29 [20] = assay: Upregulation of p21 gene expression in human HT-29 cells assessed as decrease in phosphorylated CDK1 at Thr161 at 500 uM after 24 hrs by Western blotting; format: functional, cell-based
Procedure, shortened: (§4)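 HT-29 cells treated 24 h or given 0.1% DMSO, then lysed in 50 mM Tris-HCl with 1% SDS and protease inhibitors. Blots were blocked in 5% skim milk/TBST for 1 h at RT and probed with primary antibody for 1 h at RT. Detection by ECL, with β-actin as loading control.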

HT-29 [21] = assay: Upregulation of p21 gene expression in human HT-29 cells at > 250 uM after 24 hrs by Western blotting; format: functional, cell-based; procedure, shortened: as §4
HT-29 [22] = assay: Upregulation of Cyclin B gene expression in human HT-29 cells at 125 to 500 uM after 24 hrs by Western blotting; format: functional, cell-based; procedure, shortened: as §4
HT-29 [23] = assay: Upregulation of CDK1 gene expression in human HT-29 cells at 125 to 500 uM after 24 hrs by Western blotting; format: functional, cell-based; procedure, shortened: as §4
HT-29 [24] = assay: Cell cycle arrest in human HT-29 cells assessed as accumulation at G2/M phase at > 250 uM after 24 hrs by propidium iodide based FACS flow cytometry relative to control; format: functional; procedure, shortened: as §2
HT-29 [25] = assay: Cytotoxicity against human HT-29 cells assessed as dead cells at 1000 uM after 72 hrs by […]; format: functional; procedure, shortened: as §1
HT-29 [26] = assay: Cytotoxicity against human HT-29 cells assessed as dead cells at 500 uM after 72 hrs by […]; format: functional; procedure, shortened: as §1
HT-29 [27] = assay: Cell cycle arrest in human HT-29 cells assessed as ROS-stimulated accumulation at G2/M phase after 24 hrs by propidium iodide based FACS flow cytometry in presence of L-ascorbic acid; format: functional; procedure, shortened: as §3
HT-29 [28] = assay: Cell cycle arrest in human HT-29 cells assessed as ROS-stimulated accumulation at G2/M phase after 24 hrs by propidium iodide based FACS flow cytometry in presence of alpha-tocopherol; format: functional; procedure, shortened: as §3
HT-29 [29] = assay: Cell cycle arrest in human HT-29 cells assessed as ROS-stimulated accumulation at G2/M phase after 24 hrs by propidium iodide based FACS flow cytometry in presence of MnTBAP; format: functional; procedure, shortened: as §3
HT-29 [30] = assay: Cell cycle arrest in human HT-29 cells assessed as ROS-stimulated accumulation at G2/M phase after 24 hrs by propidium iodide based FACS flow cytometry in presence of PEG-penetreated catalase; format: functional; procedure, shortened: as §3
HT-29 [31] = assay: Cell cycle arrest in human HT-29 cells assessed as ROS-stimulated accumulation at G2/M phase after 24 hrs by propidium iodide based FACS flow cytometry in presence of SOD; format: functional; procedure, shortened: as §3

**Q.** `COc1ccc(/C=C/C(C)=O)cc1O` was tested. Which “growth inhibition (GI)” value (HT-29 [1]) did it give?
**A.** The value was “Active”.

**Q.** What about the Activity (HT-29 [2]) of the same molecule?
**A.** The Activity was “Active”.

**Q.** And the Activity (HT-29 [3])?
**A.** The Activity was “Active”.

**Q.** How did the “growth inhibition (GI)” value (HT-29 [1]) turn out when `COc1cccc(/C=C/C(C)=O)c1O` was run?
**A.** Its value is “Active”.

**Q.** And the Activity (HT-29 [2])?
**A.** Its Activity is “Active”.

**Q.** And the Activity (HT-29 [3])?
**A.** The Activity was “Active”.

**Q.** Which results are given for `COc1cc(/C=C/C(=O)CC(=O)/C=C/c2ccc(O)c(OC)c2)ccc1O` [CURCUMIN]?
**A.** Activity (HT-29 [4]): 45%; Activity (HT-29 [5]): 84%

**Q.** Which results are given for `COc1cc(/C=C/C(C)=O)ccc1O` [DEHYDROZINGERONE]?
**A.** growth inhibition (GI) (HT-29 [1]): Active; Activity (HT-29 [6]): Active; Activity (WI-38 [7]): Toxic; Activity (WI-38 [8]): Toxic; Activity (HCT-15 [9]): Active; Activity (HCT-15 [10]): Active; Activity (HCT-15 [11]): inactive; Activity (HCT-116 [12]): Active; Activity (HCT-116 [13]): Active; Activity (HCT-116 [14]): inactive; growth inhibition (GI) (HCT-15 [15]): Active; growth inhibition (GI) (HCT-116 [16]): Active; Activity (HT-29 [17]): inactive; Activity (HT-29 [18]): inactive; Activity (HT-29 [2]): Active; Activity (HT-29 [19]): inactive; Activity (HT-29 [20]): Active; Activity (HT-29 [21]): Active; Activity (HT-29 [22]): inactive; Activity (HT-29 [23]): inactive; fold change (FC) (HT-29 [24]): 2; Activity (HT-29 [4]): 11%; Activity (HT-29 [25]): 37%; Activity (HT-29 [26]): 22%; Activity (HT-29 [27]): Active; Activity (HT-29 [28]): Active; Activity (HT-29 [29]): Active; Activity (HT-29 [30]): Active; Activity (HT-29 [31]): Active; Activity (HT-29 [3]): Active
